Experimental data as given in ChEMBL document CHEMBL1152968, “Phenylethanoid and lignan glycosides from polar extracts of Lantana, a genus of verbenaceous plants widely used in traditional herbal therapies” (J Nat Prod, 2009).
The source made the active and inactive calls.

Legend:
Assay type in all cases: functional, cell-based
[1] = tested on: U-266; assay: Cytotoxicity against human U266 cells at 10 uM after 48 hrs by fluorescent microplate assay
Outline: (§1)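 Cells were seeded in 96-well plates in RPMI 1640 with 10% fetal calf serum and 10 units/mL penicillin-streptomycin. They were then cultured 24 h at 37 °C in humidified 5% CO2 before treatment. Compounds were added dissolved in DMSO, and the read-out was cell viability.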

[2] = tested on: K562; assay: Cytotoxicity against human K562 cells at 10 uM after 48 hrs by fluorescent microplate assay; outline: as §1
[3] = tested on: CCRF-CEM; assay: Cytotoxicity against human CEM cells at 10 uM after 48 hrs by fluorescent microplate assay; outline: as §1
[4] = tested on: KG-1; assay: Cytotoxicity against human KG1 cells at 10 uM after 48 hrs by fluorescent microplate assay; outline: as §1
[5] = tested on: NCI-H929; assay: Cytotoxicity against human NCI-H929 cells at 10 uM after 48 hrs by fluorescent microplate assay; outline: as §1
[6] = tested on: HL-60; assay: Cytotoxicity against human HL60 cells at 10 uM after 48 hrs by fluorescent microplate assay; outline: as §1
[7] = tested on: Jurkat; assay: Cytotoxicity against human Jurkat cells at 10 uM after 48 hrs by fluorescent microplate assay; outline: as §1
[8] = tested on: U-937; assay: Cytotoxicity against human U937 cells at 10 uM after 48 hrs by fluorescent microplate assay; outline: as §1

Measured: Activity

O=C(/C=C/c1ccc(O)c(O)c1)O[C@H]1[C@H](O[C@@H]2OC[C@](O)(CO)[C@H]2O)[C@@H](O)[C@H](OCCc2ccc(O)c(O)c2)O[C@@H]1CO[C@@H]1OC[C@H](O[C@@H]2OC[C@](O)(CO)[C@H]2O)[C@H](O)[C@H]1O
inactive: [1] | [2] | [3] | [4] | [5] | [6] | [7] | [8]

COc1cc([C@H]2Oc3c(OC)cc([C@H](O)[C@H](O)CO[C@@H]4O[C@H](CO)[C@@H](O)[C@H](O)[C@H]4O)cc3[C@@H]2CO)ccc1O
inactive: [1] | [2] | [3] | [4] | [5] | [6] | [7] | [8]
